Reference: article PMC11152992 (Nature, 2024)

Columns and labels:
[1] = target: serotonin transporter (SERT) (Homo sapiens, UniProt P31645); experiment: Serotonin transporter uptake inhibition; type: cell-based
[2] = target: 5-HT2A (Homo sapiens, UniProt P28223); experiment: 5-HT2A-mediated Gq activation, BRET; type: cell-based; conditions: read-out: Gq BRET EC50; 5-HT2A-mediated Gq activation
[3] = system: locomotor activity (measure of 5-HT1A activation); experiment: Open-field locomotion assay; type: in vivo, C57BL/6J mice; conditions: mice, s.c.
In short: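 Male C57BL/6J mice aged 10–15 weeks were habituated for 30 min, then pretreated with vehicle or WAY-100635 (1 or 2 mg kg⁻¹ s.c.). Test compound followed 15 min later, s.c. at 0.1–3 or 0.3–10 mg kg⁻¹. Mice were placed immediately in a clear arena lit at about 330 lux. Observers were blinded; total locomotion was recorded automatically over 30 min, n = 7–8 per group.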

[4] = Mouse plasma protein binding; type: in vitro ADME; conditions: Mouse Plasma
[5] = system: all other G protein-coupled 5-HT receptors; experiment: Off-target activity at 5-HT receptors; type: cell-based, human; conditions: compared with activity at 5-HT1A
[6] = Human plasma protein binding; type: in vitro ADME; conditions: Human Plasma
[7] = Mouse brain tissue binding; type: in vitro ADME
[8] = system: chronic social defeat stress mice; experiment: Social interaction; type: in vivo, C57BL/6J mice
In short: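 Male C57BL/6J mice, 8 weeks old, had 10 consecutive days of 10-min defeat by a new CD-1 aggressor each day, then were housed overnight across a partition; controls were pair-housed and handled daily. Drug or vehicle was given 1 h after the last defeat, with SI testing 24 h later. The interaction ratio was interaction-zone time, target vs no-target; corner time and no-target locomotion were also scored. Pooled from three experiments; two-way ANOVA; resilient (>1) vs susceptible (<1) compared by Fisher's exact test.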

[9] = system: chronic social defeat stress mice; experiment: Sucrose preference test after chronic social defeat stress; type: in vivo, C57BL/6J mice; conditions: 1 mg kg^-1 s.c., 1% sucrose two-bottle choice
In short: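 Chronic social defeat was 10 days of 10-min bouts by CD-1 aggressors in male C57BL/6J mice. On day 10, stressed mice were housed singly and habituated to two water bottles, then given a two-bottle choice between water and 1% sucrose. Data were pooled from two independent experiments.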

[10] = target: T1, 5-HT1A (Homo sapiens, UniProt P08908); experiment: 5-HT1A-mediated Gi1 activation, BRET; type: cell-based
T1 sequence (P08908 1-422): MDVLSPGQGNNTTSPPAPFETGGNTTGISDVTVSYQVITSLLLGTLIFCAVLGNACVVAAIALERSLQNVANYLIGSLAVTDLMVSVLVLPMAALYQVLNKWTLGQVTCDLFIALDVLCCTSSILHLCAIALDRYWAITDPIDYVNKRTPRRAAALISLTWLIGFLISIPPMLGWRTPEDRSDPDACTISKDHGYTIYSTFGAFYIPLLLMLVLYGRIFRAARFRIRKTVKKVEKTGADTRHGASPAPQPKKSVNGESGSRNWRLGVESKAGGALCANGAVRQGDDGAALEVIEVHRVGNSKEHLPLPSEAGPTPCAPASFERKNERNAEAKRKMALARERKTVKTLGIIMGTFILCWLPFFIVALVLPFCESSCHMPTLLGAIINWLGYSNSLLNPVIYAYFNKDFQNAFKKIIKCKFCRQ

[11] = system: other neurotransmitter transporters (OCT1, OCT2, PMAT); experiment: OCT1, OCT2 and PMAT uptake inhibition; type: cell-based
[12] = Pharmacokinetics in plasma and brain after s.c. administration; type: in vivo, C57BL/6 male mice; conditions: mice; for AUClast / Cmax: 1 mg/kg SC
In short: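 Male C57BL/6 mice (27; 3 per time point) received a subcutaneous solution formulation. Retro-orbital blood (~60 μl) was taken under light isoflurane at 0.083–12 h. Plasma and brain levels were measured by LC–MS/MS with non-compartmental analysis: Cmax and Tmax as observed, AUClast by linear trapezoidal rule, Kp calculated. For plasma protein binding, compound was spiked at 5 μM final into mouse plasma and dialysed 4 h at 37 °C.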

[13] = system: head-twitch response (measure of 5-HT2A activation); experiment: Head-twitch response; type: in vivo, C57BL/6J mice; conditions: mice, doses up to 3 mg kg^-1, in the presence or absence of WAY-100635

Sequence of serotonin transporter (SERT) (P31645 whole entry, species assumed): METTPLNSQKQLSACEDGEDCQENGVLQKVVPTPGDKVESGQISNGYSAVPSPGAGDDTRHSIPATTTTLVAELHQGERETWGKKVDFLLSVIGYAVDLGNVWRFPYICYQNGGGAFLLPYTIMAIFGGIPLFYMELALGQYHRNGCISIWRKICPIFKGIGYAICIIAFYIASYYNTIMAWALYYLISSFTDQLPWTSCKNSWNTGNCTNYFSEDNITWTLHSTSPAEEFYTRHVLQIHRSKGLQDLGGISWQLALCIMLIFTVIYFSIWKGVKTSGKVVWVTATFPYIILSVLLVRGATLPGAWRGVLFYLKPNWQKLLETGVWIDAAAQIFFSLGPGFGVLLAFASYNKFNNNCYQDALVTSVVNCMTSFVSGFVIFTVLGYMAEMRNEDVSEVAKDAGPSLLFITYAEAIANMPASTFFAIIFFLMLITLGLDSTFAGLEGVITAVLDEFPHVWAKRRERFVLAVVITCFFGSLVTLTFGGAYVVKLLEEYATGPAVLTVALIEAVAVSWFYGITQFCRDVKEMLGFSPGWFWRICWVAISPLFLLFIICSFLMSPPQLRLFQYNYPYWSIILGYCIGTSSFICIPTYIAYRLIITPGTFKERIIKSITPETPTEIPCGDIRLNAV
Sequence of 5-HT2A (P28223 whole entry): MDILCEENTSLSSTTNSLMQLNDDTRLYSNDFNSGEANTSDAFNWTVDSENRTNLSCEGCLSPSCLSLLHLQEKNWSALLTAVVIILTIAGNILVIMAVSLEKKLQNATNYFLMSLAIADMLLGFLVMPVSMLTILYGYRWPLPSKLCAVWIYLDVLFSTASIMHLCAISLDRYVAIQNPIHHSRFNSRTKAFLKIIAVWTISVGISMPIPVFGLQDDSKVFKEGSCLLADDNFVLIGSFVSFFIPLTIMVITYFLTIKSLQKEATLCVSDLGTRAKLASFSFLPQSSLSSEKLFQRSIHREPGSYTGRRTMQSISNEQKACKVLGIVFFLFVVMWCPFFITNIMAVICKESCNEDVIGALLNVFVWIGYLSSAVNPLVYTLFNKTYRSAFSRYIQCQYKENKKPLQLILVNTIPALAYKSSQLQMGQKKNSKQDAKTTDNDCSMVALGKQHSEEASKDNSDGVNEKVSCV

SMILES: COc1ccc2[nH]cc(CCN3CCCC3)c2c1F [4-F,5-MeO-PyrT, 4-fluoro, 5-methoxypyrrolidinyl-tryptamine]
- activity at the serotonin transporter (in words) [1]: substantially reduced activity
- EC50 [2]: 300 nM
- locomotor activity in the open-field test (in words) [3]: dose-dependent locomotor suppression
- lowest dose that produced suppression of locomotion [3]: 0.03 mg/kg
- % Bound Mean [4]: 37.36%
- % Recovery [4]: 84.7%
- % Unbound [4]: 62.64%
- fu [4]: 0.626
- % Compound remaining at 4 h ([4]; 37 °C): 105.6%
- % Bound R1 ([4]; replicate 1, 4 h at 37 °C): 32.04%
- activity at other 5-HT receptors (in words) [5]: substantially reduced activity
- % Bound Mean [6]: 26.01%
- % Recovery [6]: 81.8%
- % Unbound [6]: 73.99%
- fu [6]: 0.740
- % Compound remaining at 4 h ([6]; 37 °C): 97.9%
- % Bound R1 ([6]; replicate 1, 4 h at 37 °C): 22.19%
- % Bound Mean [7]: 82.5%
- % Recovery [7]: 88%
- % Unbound [7]: 17.5%
- brain tissue binding [7]: 82.5%
- fu [7]: 0.175
- % Compound remaining at 4 h ([7]; 37 °C): 96%
- % Bound R1 ([7]; replicate 1, 4 h at 37 °C): 84.3%
- social avoidance phenotype (decreased interaction ratio) in stress-exposed mice ([8]; 1 mg kg^-1 s.c. 1 h after last defeat, SI test 24 h later): rescued
- interaction ratio in control mice, drug versus vehicle ([8]; 1 mg kg^-1 s.c., non-stressed mice): did not show any distinguishable differences in IR
- increased time in the corners of the arena in defeated mice ([8]; drug-treated stressed mice): no longer observed
- number of resilient mice (SI ratio > 1) ([8]; drug-treated versus vehicle-treated stressed mice): increased the number of resilient mice
- sucrose preference in stressed mice relative to vehicle-treated animals [9]: significantly increased sucrose preference
- maximum drug effect (Emax) ([10]; 5-HT1A-mediated activation of Gi1, BRET): 102.8 % of 5-HT
- selectivity for 5-HT1A > 5-HT2A ([10]; Gi BRET at 5-HT1A versus Gq BRET at 5-HT2A): greater than 800 fold
- EC50 ([10]; read-out: Gi BRET EC50, 5-HT1A-mediated Gi1 activation, HEK293-T cells): 0.37 nM
- activity at other neurotransmitter transporters (in words) [11]: substantially reduced activity
- AUClast ([12]; Brain): 128.34 ng·h/mL
- Cmax ([12]; Brain): 143.35 ng/mL
- AUClast ([12]; Plasma): 26.40 ng·h/mL
- Cmax ([12]; Plasma): 44.02 ng/mL
- time within which compound was largely cleared ([12]; 1 mg kg^-1 s.c.): ≤ 2 h
- total brain-to-plasma ratio ([12]; 1 mg kg^-1 s.c.): 3.3
- unbound brain-to-plasma ratio ([12]; 1 mg kg^-1 s.c.): 0.91
- time of peak brain penetration ([12]; 1 mg kg^-1 s.c., following drug administration): 30 min
- estimated free drug concentration in the brain at Tmax ([12]; s.c. dose of 1 mg kg^-1, at 82.5% brain tissue binding): about 100 nM
- HTR (in words) [13]: did not produce notable HTR
